Data on nine molecules can be found in ChEMBL document CHEMBL1158782, “Cytotoxic germacrane sesquiterpenes from the aerial parts of Santolina insularis” (J Nat Prod, 2005).

Where only a bound is given, the exact number is not on record here.

The nature of experiment [1]: Cytotoxicity against mouse peritoneal macrophages cells after 24 hrs by MTT assay. The following applies: Macrophage. It counts as cell-based. The method, boiled down: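 Mouse cells harvested 4 days after intraperitoneal 10% thioglycollate, about 70% macrophages. Plated at 1 × 10^5/well and left to adhere for 3 h in DMEM with 10% FBS, 2 mM L-glutamine, 25 mM HEPES, antibiotics and 5 mM sodium pyruvate at 37 °C. Treated 24 h with compounds at 0.1-10 µg/mL. MTT (5 mg/mL) for 3 h, DMSO solubilization, OD490 read.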
On the technique in general: Tetrazolium dyes change colour on reduction, which living cells bring about.

In the next experiment the test system is Caco-2. Nature of the experiment: Cytotoxicity against human Caco-2 cells after 24 hrs by MTT assay. It counts as functional, cell-based. The following applies: Caco-2, 24 h. The method, boiled down:
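Caco-2 cells kept in DMEM with 10% FBS, 25 mM HEPES, 100 U/mL penicillin and 100 µg/mL streptomycin at 37 °C under humidified 5% CO2. Seeded at 1 × 10^4/well for 48 h, then exposed to compounds (0.1-10 µg/mL) for 24 h. MTT (5 mg/mL) added for 3 h at 37 °C, formazan dissolved in DMSO, OD490 read. IC50 reported.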

One may read the IC50 as the concentration needed to halve the response being measured. Consider `C=C1C[C@@H](O)/C=C(\C)CC[C@@H](C(C)C)[C@@H](O)C1`, for which the IC50 in experiment [1] is ≥ 10 µg/mL.

As for `C=C1C[C@@H](O)[C@H](O)[C@]2(C)CC[C@@H](C(C)C)[C@@H](O)[C@@H]1O2`, the concentration for half-maximal inhibition (IC50) in experiment [1] is ≥ 10 µg/mL; in the experiment with Caco-2, 3700 nM.

Take `C=C1C[C@@H](O)[C@H](O)/C(C)=C\C[C@@H](C(C)C)[C@@H](O)[C@@H]1O`: the IC50 in experiment [1] is ≥ 10 µg/mL. As for `C=C1CC[C@@H](C(C)C)[C@@H](O)/C=C(\C)[C@H](O)CC1=O`, in experiment [1], the IC50 was ≥ 10 µg/mL. Same read-out and setting: as for `C/C1=C\[C@H](O)C[C@]2(C)O[C@H]2[C@H](O)[C@H](C(C)C)CC1`, the figure is ≥ 10 µg/mL; as for `C/C1=C\[C@H](O)C/C(C)=C/[C@H](O)[C@H](C(C)C)CC1`, ≥ 10 µg/mL. As for `CC(C)[C@@H]1CC[C@]2(C)O[C@H]2[C@H](O)C[C@]2(C)O[C@H]2[C@@H]1O`, in experiment [1], the IC50 is ≥ 10 µg/mL.

Turning to `C/C1=C/C[C@@H](C(C)C)[C@@H](O)[C@@H]2O[C@@]2(C)C[C@@H](O)[C@@H]1O`, the half-maximal inhibitory concentration (IC50) in experiment [1] is ≥ 10 µg/mL; in the experiment with Caco-2, 1100 nM. Turning to `CC(=O)O[C@H]1/C=C(\C)CC[C@@H](C(C)C)[C@@H](O)[C@@H]2O[C@@]2(C)C1`, the IC50 in experiment [1] was ≥ 10 µg/mL.
